The source of these data is ChEMBL document CHEMBL3272343, “Etodolic acid and related compounds. Chemistry and antiinflammatory actions of some potent di- and trisubstituted 1, 3, 4, 9-tetrahydropyrano[3, 4-b]indole-1-acetic acids” (J Med Chem, 1976).

Each structure is given as a SMILES string. Active and inactive are the calls of the source. The calls are words filed in the database; no cut-off is given here.

In data set [1] the test system is Rattus norvegicus. In words: Antiinflammatory activity in rat assessed as inhibition of adjuvant-induced arthritis administered for 9 days into foot pad 14 days after adjuvant challenge measured on day 22 by mercury displacement analysis. Type of data set: functional. An outline of the steps: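 Oral dosing in groups of six rats with established adjuvant arthritis (Mycobacterium butyricum in mineral oil, injected into left hind foot pad). Treatment ran from day 14 to day 22 (9 po administrations). Injected-paw volume was measured by mercury displacement. A decrease of 0.5 ml or more counted as a therapeutic effect. ED50 was derived by probit analysis of responder counts. Maximum screening dose was 100 mg/kg.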

Data set [2] is described as follows: Therapeutic index, ratio of UD50 for 8 hrs starved po dosed Charles River rat to ED50 for rat assessed as inhibition of adjuvant-induced arthritis. The format is organism-based. Particulars: in vivo, read-out: TI. An outline of the steps:
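Ratio of UD50 to ED50. UD50 came from starved (8 hr) male Charles River rats dosed orally and was calculated graphically. ED50 came from the 9-dose oral adjuvant-arthritis therapeutic test (day 14–22, mercury-displacement paw volume, ≥0.5 ml decrease as responder) and was derived by probit analysis.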

Data set [3] in a line: Gastrointestinal toxicity in 8 hrs starved po dosed Charles River rat assessed as ulcerogenic effect after 18 hrs. The format is organism-based. To be noted: in vivo, read-out: UD50. The method, boiled down:
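Acute ulcerogenicity in male Charles River rats (180–200 g), housed in individual cages and starved 8 hr before oral dosing. UD50 was calculated graphically.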

In data set [4] the test system is Rattus norvegicus. The experiment in a line: Antiinflammatory activity in rat assessed as inhibition of adjuvant-induced arthritis at 50 mg/kg administered for 9 days into foot pad 14 days after adjuvant challenge measured on day 22 by mercury displacement analysis. On the set-up: dose 50 mg/kg. The format is functional, organism-based. The method, boiled down: (§1)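 Therapeutic test in groups of six rats with adjuvant arthritis (Mycobacterium butyricum in mineral oil, left hind foot pad). Oral treatment ran from day 14 to day 22 (9 po doses). Injected-paw volume was measured by mercury displacement. Rats whose paw shrank by 0.5 ml or more were scored as showing a therapeutic effect; smaller changes counted as negative.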

The subject of data set [5] is Rattus norvegicus. The experiment in a line: Antiinflammatory activity in po dosed rat assessed as inhibition of carrageenin-induced paw edema. The format is functional. (In the carrageenan paw model, swelling and tenderness develop within hours.)
The subject of data set [6] is Rattus norvegicus. In words: Antiinflammatory activity in rat assessed as inhibition of adjuvant-induced arthritis at 25 mg/kg administered for 9 days into foot pad 14 days after adjuvant challenge measured on day 22 by mercury displacement analysis. Type of data set: functional, organism-based. On the set-up: dose 25 mg/kg. An outline of the steps: as §1
Data set [7] deals with Rattus norvegicus. The experiment in a line: Antiinflammatory activity in rat assessed as inhibition of adjuvant-induced arthritis at 20 mg/kg administered for 9 days into foot pad 14 days after adjuvant challenge measured on day 22 by mercury displacement analysis. Type of data set: functional, organism-based. On the set-up: dose 20 mg/kg. An outline of the steps: as §1

With `CCc1cccc2c3c([nH]c12)C(CC)(CC(=O)O)OCC3` (centres undefined) [ETODOLAC], the median effective dose (ED50) (commonly the midpoint of the dose-response relation) with Rattus norvegicus [1] turned out to be 0.7 mg/kg. Besides, in data set [2], the selectivity ratio is 85. Also, the TD50 at 18 h in data set [3] came out at 60 mg/kg.
Regarding `CCCCC1C(=O)N(c2ccccc2)N(c2ccccc2)C1=O` [PHENYLBUTAZONE], the ED50 with Rattus norvegicus [1] was determined as 5.4 mg/kg. The TD50 at 18 h in data set [3] stood at 100 mg/kg.
On to `CCCC1(CC(=O)O)OCCc2c1[nH]c1cc(C)ccc21` (centres undefined), for which the inhibition result in the data set with Rattus norvegicus [4] is “inactive”.
Take `CCCC1(CC(=O)O)OCCc2c1[nH]c1c(CC)cccc21` (centres undefined): the median effective dose (ED50) in the data set on Rattus norvegicus [1] worked out at 7.4 mg/kg.
On the same count and under the same terms, as for `CCC1(CC(=O)O)OCCc2c1[nH]c1c(C)cccc21` (centres undefined), the figure is 4.3 mg/kg; as for `CCCC1(CC(=O)O)OCCc2c1[nH]c1cccc(Cl)c21` (centres undefined), above 25 mg/kg.
For `CCC1(CC(=O)O)OCCc2c1[nH]c1c(C)c(Cl)ccc21` (centres undefined), the median effective dose (ED50) with Rattus norvegicus [1] was found to be 0.6 mg/kg. Besides, the selectivity ratio in data set [2] was 41. The ED30 in the data set with Rattus norvegicus [5] turned out to be 15 mg/kg. In data set [3], the TD50 at 18 h was 25 mg/kg.
`CCC1(CC(=O)O)OCCc2c1[nH]c1c(OC)ccc(OC)c21` (centres undefined): in the data set on Rattus norvegicus [1], the ED50 came out at 100 mg/kg.
The same measure, in the same setting: as for `CCC1(CC(=O)O)OCCc2c1[nH]c1c(Cl)c(C)ccc21` (centres undefined), the figure is 4.1 mg/kg; as for `CCC1(CC(=O)O)OCCc2c1[nH]c1cccc(Cl)c21` (centres undefined), 7 mg/kg.
Take `CCCC1(CC(=O)O)OCCc2c1[nH]c1cccc(C)c21` (centres undefined): the ED50 in the data set on Rattus norvegicus [1] came to 10 mg/kg.
Take `CCC1(CC(=O)O)OCCc2c1[nH]c1c(C(C)(C)C)cccc21` (centres undefined): in the data set on Rattus norvegicus [1], the ED50 was found to be 1.9 mg/kg.
For `CCCC1(CC(=O)O)OCCc2c1[nH]c1cc(Cl)ccc21` (centres undefined), the ED50 in the data set on Rattus norvegicus [1] was 3.7 mg/kg.
On to `CCC1(CC(=O)O)OCCc2c1[nH]c1ccc(Br)cc21` (centres undefined), for which the inhibition entry with Rattus norvegicus [6] is “inactive”.
For `CCC1(CC(=O)O)OCCc2c1[nH]c1c(C3CC3)cccc21` (centres undefined), the 50% effective dose (ED50) in the data set on Rattus norvegicus [1] was found to be 1 mg/kg.
Take `CCC1(CC(=O)O)OCCc2c1[nH]c1c(Cl)ccc(Cl)c21` (centres undefined): in the data set with Rattus norvegicus [1], the ED50 turned out to be 5.5 mg/kg.
As to `CCCC1(CC(=O)O)OCCc2c1[nH]c1c(C)cccc21` (centres undefined), in the data set on Rattus norvegicus [1], the median effective dose (ED50) was determined as 11.8 mg/kg.
On to `CCCC1(CC(=O)O)OCCc2c1[nH]c1ccc(C)cc21` (centres undefined), for which the inhibition result with Rattus norvegicus [6] was “inactive”.
Consider `CCCCc1cccc2c3c([nH]c12)C(CC)(CC(=O)O)OCC3` (centres undefined), for which the inhibition entry in the data set on Rattus norvegicus [7] was “inactive”.
Consider `CCC1(CC(=O)O)OCCc2c1[nH]c1c(C)c(F)ccc21` (centres undefined), for which the median effective dose (ED50) with Rattus norvegicus [1] is 0.9 mg/kg. Further, in data set [2], the selectivity ratio worked out at 29. Moreover, the ED30 in the data set with Rattus norvegicus [5] was 37 mg/kg. In addition, the TD50 at 18 h in data set [3] was 26 mg/kg.
The corresponding values for `CCCc1cccc2c3c([nH]c12)C(CC)(CC(=O)O)OCC3` (centres undefined) are 0.4 mg/kg, 50, 10 mg/kg and 20 mg/kg.
As for `CCC1(CC(=O)O)OCCc2c1[nH]c1ccc(F)cc21` (centres undefined), in the data set with Rattus norvegicus [1], the ED50 was determined as 5 mg/kg.
As for `CCC1(CC(=O)O)OCCc2c1[nH]c1cccc(C)c21` (centres undefined), in the data set with Rattus norvegicus [1], the ED50 was found to be 11 mg/kg.
The same measure, in the same setting: as for `CCC(C)c1cccc2c3c([nH]c12)C(CC)(CC(=O)O)OCC3` (centres undefined), the figure is 2.6 mg/kg; as for `CCC1(CC(=O)O)OCCc2c1[nH]c1c(Cl)cccc21` (centres undefined), 2.4 mg/kg.
Regarding `CCC1(CC(=O)O)OCCc2c1[nH]c1cc(F)ccc21` (centres undefined), the 50% effective dose (ED50) in the data set on Rattus norvegicus [1] was 3 mg/kg.
Turning to `CCC1(CC(=O)O)OCCc2c1[nH]c1c(OC)cccc21` (centres undefined), the result in the data set on Rattus norvegicus [6] was inactive.
Consider `CCCC1(CC(=O)O)OCCc2c1[nH]c1c(C)c(Cl)ccc21` (centres undefined), for which the ED50 with Rattus norvegicus [1] is 3.4 mg/kg.
As to `CCCC1(CC(=O)O)OCCc2c1[nH]c1cc(OC)ccc21` (centres undefined), in the data set on Rattus norvegicus [6], the inhibition entry was “inactive”.
In the case of `CCCc1cccc2c3c([nH]c12)C(CCC)(CC(=O)O)OCC3` (centres undefined), the ED50 in the data set with Rattus norvegicus [1] amounted to 6 mg/kg.
The same measure, in the same setting: in the case of `CCC1(CC(=O)O)OCCc2c1[nH]c1cc(Cl)ccc21` (centres undefined) it was 3.2 mg/kg; in that of `CCC1(CC(=O)O)OCCc2c1[nH]c1c(C)ccc(C)c21` (centres undefined), 3.2 mg/kg; in that of `CCC1(CC(=O)O)OCCc2c1[nH]c1cc(C(F)(F)F)ccc21` (centres undefined), 1.2 mg/kg.
Consider `CCC1(CC(=O)O)OCCc2c1[nH]c1c(C3CCCCC3)cccc21` (centres undefined), for which the 50% effective dose (ED50) in the data set on Rattus norvegicus [1] is above 10 mg/kg.
Turning to `COc1ccc2c(c1)c(CC(=O)O)c(C)n2C(=O)c1ccc(Cl)cc1` [INDOMETHACIN], the 50% effective dose (ED50) in the data set on Rattus norvegicus [1] worked out at 0.2 mg/kg. Moreover, the selectivity ratio in data set [2] amounted to 30. In addition, in the data set with Rattus norvegicus [5], the ED30 stood at 1.3 mg/kg. Further, the TD50 at 18 h in data set [3] is 6 mg/kg.
On to `CCC1(CC(=O)O)OCCc2c1[nH]c1c(CC(C)C)cccc21` (centres undefined), for which, in the data set with Rattus norvegicus [1], the ED50 was determined as 5 mg/kg.
Same read-out and setting: as for `CCC1(CC(=O)O)OCCc2c1[nH]c1c(C3CCCC3)cccc21` (centres undefined), the figure is above 5 mg/kg.
On to `CCC1(CC(=O)O)OCCc2c1[nH]c1c(Cl)c(Cl)ccc21` (centres undefined), for which, in the data set on Rattus norvegicus [1], the ED50 was 1.1 mg/kg.
Turning to `CCC1(CC(=O)O)OCCc2c1[nH]c1c(C(C)C)cccc21` (centres undefined), the ED50 with Rattus norvegicus [1] was determined as 1.6 mg/kg.
